Assay outcomes deposited in PubChem by The Scripps Research Institute Molecular Screening Center.
The list is not random: actives were taken first. Their share in the collection is about 4.3%.
STAT1 inh: inhibitors of IFN-gamma induced STAT1 signaling; NIH 3T3 STAT1-luciferase reporter, luminescence; inhibition, % at 5.5 µM; 200,000 compounds, 0.35% hits; AID 920;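 active = inhibition above a set limit, the mean inhibition across all tested compounds plus 3 SD, cut at about 34% in these data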;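 also: 0% = IFN-gamma with DMSO and 100% = IFN-gamma with 300 µM nifuroxazide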
STAT3 inh: STAT3 signaling inhibition; 190,000 compounds, 0.89% hits; inhibition, % at 5.5 µM; U3A cells, IL-6 STAT3-luciferase reporter, luminescence; host cell line lacks STAT1; AID 862;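 active = inhibition above the mean inhibition across all screened compounds plus 3 SD, cut at about 44% in these data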;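 also: 0% = DMSO only wells and 100% = 100 µM nifuroxazide control wells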
STAT1 act: increases IFN-gamma driven STAT1 reporter signal; NIH 3T3 STAT1-luciferase reporter, luminescence; 100% = IFN-gamma alone, no compound; activation (% of control), % at 5.5 µM; 200,000 compounds, 2.6% hits; AID 932;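 active = activation above the screen-wide mean activation plus 3 SD, cut at about 130% in these data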;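 also: raw ratio to IFN-gamma control signal so 100% means no change and 0% no light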
STAT3 activator: STAT3 signaling activation | U3A cells, IL-6 STAT3-luciferase reporter, luminescence; 100% = signal with IL-6 EC80 alone | activation (% of control), % at 5.6 µM | 190,000 compounds, 0.91% hits | AID 871;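 active = activation above the screen-wide mean of compound activation plus 3 SD, cut at about 130% in these data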;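 also: 0% = background luminescence of wells with medium and substrate only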
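Test system: Human STAT1-deficient U3A cells with stable STAT3-luciferase reporter | Also added: Interleukin-6, 33 ng/mL | Timing: Compound pre-incubation 1 h before IL-6, then 6 h stimulation at 37 °C | Technique: Luciferase reporter luminescence | Read-out: Percent of IL-6-only median luminescence | Benchmarks: IL-6-only wells as 100% reference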
Numbers without * were called inactive.

`NS(=O)(=O)c1ccc(NC(=O)c2ccc(CNS(=O)(=O)c3cc(C(F)(F)F)ccc3Cl)cc2)cc1` gave STAT1 inh -3, STAT3 inh 8, STAT1 act 100 and STAT3 activator 98.
CC(C)(C)c1ccc(C(=O)Nc2cccc([N+](=O)[O-])c2)cc1 was read as STAT1 inh -34, STAT3 inh -4, STAT1 act 135* and STAT3 activator 102.
CN(Cc1ccccc1)C(=O)COC(=O)c1cc(NS(=O)(=O)c2cccs2)ccc1O was read as STAT1 inh 18, STAT3 inh 17, STAT1 act 82 and STAT3 activator 92.
Screening Cc1cc(C)n(-c2n[nH]c(C)c2[N+](=O)[O-])n1 returned STAT1 inh -8, STAT3 inh 6, STAT1 act 108 and STAT3 activator 100.
`CC(=O)c1c(C)[nH]c(C(=O)Nc2nc(-c3ccc(Cl)cc3)cs2)c1C` gave STAT1 inh -1, STAT3 inh 2, STAT1 act 101 and STAT3 activator 102.
Screening CCOC(=O)c1ccc(NC(=O)Nc2ccccn2)cc1 returned STAT1 inh -57, STAT3 inh 25, STAT1 act 151* and STAT3 activator 87.
Screening Cc1ccc2ccc(C3C(=O)c4ccccc4C3=O)nc2c1 returned STAT1 inh -45, STAT3 inh -74, STAT1 act 142* and STAT3 activator 165*.
For Cc1ccc(N=C2S/C(=C\c3cn(CC(=O)O)c4ccccc34)C(=O)N2C)cc1 the results were STAT1 inh -3, STAT3 inh -6, STAT1 act 102 and STAT3 activator 105.
`Nc1nc2n(n1)C(=O)CC(c1ccccc1)N2` (centres undefined) gave STAT1 inh -2, STAT3 inh 15, STAT1 act 100 and STAT3 activator 95.
`C=CC[n+]1ccc(/C=C2\C=Cc3cc(C)ccc3N2CC)c2ccccc21` gave STAT1 inh 36*, STAT3 inh 86*, STAT1 act 65 and STAT3 activator 26.
O=C(Nc1cccc([N+](=O)[O-])c1)c1[nH]ncc1Cl was read as STAT1 inh -38, STAT3 inh 16, STAT1 act 134* and STAT3 activator 89.
For O=C(c1ccc(Cl)s1)N1CCc2ccccc21 the results were STAT1 inh -56, STAT3 inh -13, STAT1 act 144* and STAT3 activator 112.
For COc1ccc2sc(NC(C)=O)nc2c1 the results were STAT1 inh -39, STAT3 inh 11, STAT1 act 136* and STAT3 activator 92.
Screening CCOc1ccc2nc(SCc3ccccc3C#N)sc2c1 returned STAT1 inh -38, STAT3 inh 6, STAT1 act 134* and STAT3 activator 104.
Screening O=C(CCSc1ccc(Cl)cc1)N1CCCCCC1 returned STAT1 inh -35, STAT3 inh 7, STAT1 act 132* and STAT3 activator 103.
`COC(=O)c1ccc(NC(=O)COc2ccc(S(=O)(=O)NC(C)(C)C)cc2)cc1` gave STAT1 inh -2, STAT3 inh 11, STAT1 act 102 and STAT3 activator 98.
For Cc1ccc(-c2nnc(N)s2)cc1 the results were STAT1 inh -16, STAT3 inh 5, STAT1 act 115 and STAT3 activator 99.
CC(=O)N1CCN(c2ccc(NC(=O)c3ccc4c(c3)OCCO4)cc2)CC1 was read as STAT1 inh 7, STAT3 inh 3, STAT1 act 94 and STAT3 activator 101.
Cc1nn(C(C)C(=O)NNC(=S)Nc2ccc(Cl)cc2)c(C)c1[N+](=O)[O-] (centres undefined) was read as STAT1 inh 4, STAT3 inh 12, STAT1 act 96 and STAT3 activator 95.
COC(=O)C(Cc1c[nH]c2ccccc12)NC(=O)c1cc(-c2ccc(OC)c(OC)c2)oc1C (centres undefined) was read as STAT1 inh 1, STAT3 inh -3, STAT1 act 100 and STAT3 activator 105.
For CC(C)NC(=O)C(=O)NNC(=O)CCc1ccccc1 the results were STAT1 inh -4, STAT3 inh 4, STAT1 act 103 and STAT3 activator 100.
For Cc1ccc2c(c1)c1ncnc(N3CCC4(CC3)OCCO4)c1n2C the results were STAT1 inh -22, STAT3 inh -34, STAT1 act 120 and STAT3 activator 135*.
COc1ccc(/C=N/NC(=O)c2[nH]c3ccc(Br)cc3c2-c2ccccc2)cc1 was read as STAT1 inh -30, STAT3 inh -59, STAT1 act 127 and STAT3 activator 152*.
For Cn1ncc2c(Nc3ccc4ccccc4c3)ncnc21 the results were STAT1 inh -50, STAT3 inh 2, STAT1 act 145* and STAT3 activator 103.
`COc1ccc(-n2c(C)cc(C(=O)CN3C(=O)c4ccccc4C3=O)c2C)cc1` gave STAT1 inh -37, STAT3 inh -10, STAT1 act 134* and STAT3 activator 107.
Screening CC(=O)Nc1ccc(S(=O)(=O)Oc2cccc(/C=N/N=C3/NC(=O)C(CC(=O)O)S3)c2)cc1 (centres undefined) returned STAT1 inh 0, STAT3 inh 8, STAT1 act 97 and STAT3 activator 98.
Screening COC(=O)c1ccc(COc2cc(O)c3c(c2)OC(C)(C)CC3=O)cc1 returned STAT1 inh 8, STAT3 inh 3, STAT1 act 93 and STAT3 activator 100.
For Cc1csc(NC(=O)CSc2nsc(SCC(=O)Nc3nc(C)cs3)c2C#N)n1 the results were STAT1 inh -35, STAT3 inh 25, STAT1 act 132* and STAT3 activator 80.
For CNc1oc(-c2ccc(Cl)cc2)nc1C#N the results were STAT1 inh -35, STAT3 inh 11, STAT1 act 132* and STAT3 activator 92.
`O=C(NCCc1ccccc1)c1cccs1` gave STAT1 inh -45, STAT3 inh 7, STAT1 act 142* and STAT3 activator 94.
Screening Brc1ccc(/C=C/C=N/Nc2nc3ccccc3s2)cc1 returned STAT1 inh -23, STAT3 inh -7, STAT1 act 121 and STAT3 activator 113.
`O=C(N/N=C/c1ccccc1C(F)(F)F)c1ccc(O)cc1` gave STAT1 inh -33, STAT3 inh -14, STAT1 act 130* and STAT3 activator 115.
Screening C(=C\c1nc(-c2cccnc2)no1)/c1ccccc1 returned STAT1 inh -50, STAT3 inh 18, STAT1 act 145* and STAT3 activator 86.
Screening Cc1ccccc1Nc1nnc(SCC(=O)NC2CCCc3ccccc32)s1 (centres undefined) returned STAT1 inh -48, STAT3 inh -13, STAT1 act 144* and STAT3 activator 107.
`Cc1cc2[nH]c3c(c[n+](C)c4ccccc34)c2cc1C` gave STAT1 inh -133, STAT3 inh -53, STAT1 act 221* and STAT3 activator 151*.
Screening CC(C(=O)O)c1ccc(N2Cc3ccccc3C2=O)cc1 (centres undefined) returned STAT1 inh -49, STAT3 inh 30, STAT1 act 145* and STAT3 activator 76.
Screening O=C(Nc1cccc(C(F)(F)F)c1)c1ccco1 returned STAT1 inh -2, STAT3 inh 18, STAT1 act 102 and STAT3 activator 88.
